# Columns and labels:
# [1] = molecular target: Muscarinic acetylcholine receptor (Rattus norvegicus) (UniProt P08482+P08483+P08485+P08911+P10980)
# [2] = molecular target: Muscarinic acetylcholine receptor; test: In Vitro binding affinity to the muscarinic acetylcholine receptor site in rat brain by using [3H]QNB as the radioligand.; format: tissue-based
# [3] = molecular target: Muscarinic acetylcholine receptor; test: In vitro binding affinity to muscarinic acetylcholine receptor site in rat brain assayed using [3H]oxotremorine-M as the radioligand.; format: tissue-based
# [4] = molecular target: Muscarinic acetylcholine receptor; test: (§1) Agonist activity at muscarinic acetylcholine receptor in isolated guinea pig ileum.; format: functional, tissue-based, Cavia porcellus
# [5] = molecular target: Muscarinic acetylcholine receptor M3 (Cavia porcellus) (UniProt Q8VH26); test: Antagonist activity at muscarinic acetylcholine receptor in isolated guinea pig ileum.; format: functional, tissue-based
# In short: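 Isolated guinea pig ileum in tyrode solution; agonist dose-response curves built sequentially with 30-s contact time. Antagonist added to the tyrode 5 min before agonist responses were retested. K_B from regression analysis using at least four points, n = 4-8 per point.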
# [6] = molecular target: Muscarinic acetylcholine receptor; test: as §1; format: functional, tissue-based, Cavia porcellus; remark: listed apart in the source
# In short: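 Isolated ileum in Tyrode solution. Cumulative-free sequential agonist dose-response curves, 30-s contact time per dose. Contraction read out; EC50 derived from the curves. Efficacy expressed as percent of maximal contraction relative to the full agonist acetylcholine.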
# [7] = molecular target: Muscarinic acetylcholine receptor (Cavia porcellus); test: Antagonistic activity at muscarinic acetylcholine receptor in isolated guinea pig ileum.
# [8] = molecular target: Muscarinic acetylcholine receptor (Cavia porcellus); test: Antagonist activity at muscarinic acetylcholine receptor in isolated guinea pig ileum.
# Muscarinic acetylcholine receptor M3 (Cavia porcellus), sequence (Q8VH26 1-587): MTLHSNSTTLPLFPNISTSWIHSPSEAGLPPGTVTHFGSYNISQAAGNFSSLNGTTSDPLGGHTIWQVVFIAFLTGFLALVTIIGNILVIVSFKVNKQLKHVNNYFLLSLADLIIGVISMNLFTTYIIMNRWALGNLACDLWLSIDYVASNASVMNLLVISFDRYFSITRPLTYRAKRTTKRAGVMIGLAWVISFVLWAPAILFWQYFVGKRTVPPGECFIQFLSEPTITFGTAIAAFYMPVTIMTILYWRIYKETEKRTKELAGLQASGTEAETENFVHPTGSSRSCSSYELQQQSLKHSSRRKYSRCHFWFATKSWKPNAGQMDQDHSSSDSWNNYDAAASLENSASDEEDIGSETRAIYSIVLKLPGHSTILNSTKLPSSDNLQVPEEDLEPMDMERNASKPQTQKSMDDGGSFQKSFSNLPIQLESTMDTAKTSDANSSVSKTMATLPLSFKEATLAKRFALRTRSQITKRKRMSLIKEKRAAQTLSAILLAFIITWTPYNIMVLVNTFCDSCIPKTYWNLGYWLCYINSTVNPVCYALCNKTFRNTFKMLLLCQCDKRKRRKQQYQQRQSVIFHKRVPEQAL
Structure (SMILES),Muscarinic agonist index [1],IC50 [2],IC50 [3],EC50 [4],Kb [5],Kb [7],Kb [8],EC50 [6]
CCCCc1noc(C2=CCCNC2)n1,339,25.3 µM,0.0121 µM,0.32 µM,,,,
CCCc1nc(C2=CCCN(C)C2)no1.O=C(O)C(=O)O,80,88 µM,0.681 µM,> 30 µM,3.38 µM,,,
CCCCc1noc(C2CN3CCC2CC3)n1 (configuration not stated),4,1.5 µM,0.0585 µM,,0.07 µM,,,> 30 µM
COCCc1noc(C2=CCCN(C)C2)n1.O=C(O)C(=O)O,47,41.5 µM,0.144 µM,0.72 µM,,,,
CCCCCCCc1noc(C2=CCCN(C)C2)n1.O=C(O)C(=O)O,52,9.1 µM,0.0283 µM,0.13 µM,,,,
CCCCc1noc(C2=CCCN(CC)C2)n1,39,20.6 µM,0.0862 µM,> 30 µM,0.7 µM,,,
Cc1nc(C2=CCCN(C)C2)no1.O=C(O)C(=O)O,68,401 µM,0.955 µM,> 30 µM,,,8 µM,
CCOCCc1noc(C2=CCCN(C)C2)n1.O=C(O)C(=O)O,65,42.8 µM,0.107 µM,1.28 µM,,,,
CCc1nc(C2=CCCN(C)C2)no1.O=C(O)C(=O)O,26,156 µM,0.954 µM,> 30 µM,,,5.75 µM,
CCCCc1noc(C2=CCC(C)N(C)C2)n1 (configuration not stated),11,10.2 µM,0.145 µM,> 30 µM,0.13 µM,,,
CCCCCc1noc(C2=CCCN(C)C2)n1.O=C(O)C(=O)O,29,6.7 µM,0.0369 µM,0.62 µM,,,,
CCCCCCCCc1noc(C2=CCCN(C)C2)n1.O=C(O)C(=O)O,30,11 µM,0.0599 µM,1.46 µM,,,,
CCCCc1noc(C2=CCC3CCC2N3C)n1 (configuration not stated),8,8.9 µM,0.181 µM,> 30 µM,0.22 µM,,,
CCCCc1noc(C2=CC(C)CNC2)n1 (configuration not stated),15,64.3 µM,0.685 µM,> 30 µM,,,,

# Now from value to compound, other results behind:
Muscarinic agonist index [1],IC50 [2],IC50 [3],EC50 [4],Kb [5],Kb [7],Kb [8],Structure (SMILES),EC50 [6]
< 3,16 µM,> 0.85 µM,> 30 µM,0.16 µM,,,CN1CCC=C(c2nc(C3CCCCCC3)no2)C1.O=C(O)C(=O)O,
14,6.8 µM,0.078 µM,> 30 µM,0.15 µM,,,CN1CCC=C(c2nc(C3CC3)no2)C1.O=C(O)C(=O)O,
11,12.9 µM,0.191 µM,,,0.65 µM,,CN1CCC=C(c2nc(C3CCC3)no2)C1.O=C(O)C(=O)O,> 30 µM
14,15.8 µM,0.182 µM,> 30 µM,0.2 µM,,,CC(C)c1noc(C2=CCCN(C)C2)n1.O=C(O)C(=O)O,
15,10.8 µM,0.102 µM,> 30 µM,1.55 µM,,,CN1CCC=C(c2nc(C3CCCC3)no2)C1.O=C(O)C(=O)O,
235,11.3 µM,0.0078 µM,1 µM,,,,CN1CCC=C(c2nc(CC3CC3)no2)C1.O=C(O)C(=O)O,
181,15.8 µM,0.0141 µM,0.15 µM,,,,CCCCc1noc(C2=CCCN(C)C2)n1.O=C(O)C(=O)O,
5,9 µM,0.286 µM,> 30 µM,0.2 µM,,,CN1CCC=C(c2nc(C(C)(C)C)no2)C1.O=C(O)C(=O)O,
249,66.9 µM,0.0435 µM,0.42 µM,,,,COCc1noc(C2=CCCN(C)C2)n1.O=C(O)C(=O)O,
540,41 µM,0.0123 µM,0.032 µM,,,,Cc1noc(C2=CCCN(C)C2)n1.O=C(O)C(=O)O,
447,17.4 µM,0.0063 µM,0.1 µM,,,,CCCc1noc(C2=CCCN(C)C2)n1.O=C(O)C(=O)O,
520,35.3 µM,0.011 µM,0.2 µM,,,,CCc1noc(C2=CCCN(C)C2)n1.O=C(O)C(=O)O,
